Several values for one entry are separate records, joined by “and”; a condition that tells them apart may be missing. Equal values may be shown once. Read-outs that look alike come from different tables or passages of the source. Marks after values point to notes of the source that are not given here.
Experiments:
CYP3A5 = conditions: cited from earlier work
[1] = assay type: in vivo, human
Summary of the method: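 Uses the first log-transformed dose-normalized trough, taken within 4 days posttransplant. Variants and clinical factors were analysed by multiple linear regression with stepwise variable selection. Effect estimates and standard errors were taken from the final model. Age was mean-centered at 50.2 years. Center p-value is from the overall F-test.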

[2] = assay type: in vivo, human; remark: listed apart in the source
Summary of the method: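 Adult kidney or kidney-pancreas recipients on tacrolimus with mycophenolate and steroids, with or without induction. Whole-blood troughs were drawn before an oral dose: two per week in weeks 1–8 and two per month in months 3–6. Measurement was mostly by LC-MS. Doses were adjusted to center targets, generally 8–12 ng/mL (months 0–3) and 6–10 ng/mL (months 4–6). Dose-normalized trough = trough/daily dose (mg/kg). AA and non-AA were compared by Wilcoxon-Mann-Whitney.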

[3] = cited from earlier work
[4] = CYP3A5*3/*3 compared to *1/*1 or *1/*3; cited from earlier work
[5] = assay type: in vivo, human; remark: listed apart in the source
Summary of the method: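 Log of trough (ng/mL) divided by total daily dose (mg/kg), from up to 24 troughs per patient over 6 months, fitted by general linear model. Time posttransplant (1–24) was categorical, with a covariance structure for repeated measures. Clinical factors were retained at backward-selection F-test p<0.15. Variants were tested one at a time (additive model, Toeplitz covariance), adjusted for center and retained factors. Significance was set at FDR 20%, effective m=2110.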

[6] = African American (n=144), over the first 6 months
[7] = nonAfrican American (n=551), over the first 6 months

Effect on log transformed dose-normalized first trough (Estimate ± SE) ([1]; African American subjects only, Diabetes): 0.45 ± 0.12 | Effect on log transformed dose-normalized first trough (Estimate ± SE) ([1]; African American subjects only, rs776746 (CYP3A5)): −0.25 ± 0.08 | Effect on log transformed dose-normalized first trough (Estimate ± SE) ([1]; African American subjects only, rs2072374 (CNAP1)): −0.45 ± 0.17 | Effect on log transformed dose-normalized first trough (Estimate ± SE) ([1]; African American subjects only, rs2239393 (COMT)): −0.19 ± 0.08 | Effect on log transformed dose-normalized first trough (Estimate ± SE) ([1]; African American subjects only, rs2280789 (CCL5)): 0.23 ± 0.10 | Effect on log transformed dose-normalized first trough (Estimate ± SE) ([1]; African American subjects only, rs2288648 (FASTK)): −0.41 ± 0.17 | Effect on log transformed dose-normalized first trough (Estimate ± SE) ([1]; African American subjects only, rs3136228 (MSH6)): −0.20 ± 0.08 | Effect on log transformed dose-normalized first trough (Estimate ± SE) ([1]; African American subjects only, rs12114000 (CYP3A4)): 0.38 ± 0.11 | Effect on log transformed dose-normalized first trough (Estimate ± SE) ([1]; Non-African American subjects only, Age in years, mean-centered at 50.2 years): 0.010 ± 0.002 | Effect on log transformed dose-normalized first trough (Estimate ± SE) ([1]; Non-African American subjects only, Diabetes): 0.21 ± 0.06 | Effect on log transformed dose-normalized first trough (Estimate ± SE) ([1]; Non-African American subjects only, rs4926 (SERPING1)): −0.12 ± 0.04 | Effect on log transformed dose-normalized first trough (Estimate ± SE) ([1]; Non-African American subjects only, rs17567 (EPS15)): 0.12 ± 0.05 | Effect on log transformed dose-normalized first trough (Estimate ± SE) ([1]; Non-African American subjects only, rs776746 (CYP3A5)): −0.31 ± 0.07 | Effect on log transformed dose-normalized first trough (Estimate ± SE) ([1]; Non-African American subjects only, rs1800822 (FMO3)): 0.20 ± 0.09 | Effect on log transformed dose-normalized first trough (Estimate ± SE) ([1]; Non-African American subjects only, rs2239393 (COMT)): −0.07 ± 0.04 | Effect on log transformed dose-normalized first trough (Estimate ± SE) ([1]; Non-African American subjects only, rs2608555 (GAN)): 0.17 ± 0.04 | Effect on log transformed dose-normalized first trough (Estimate ± SE) ([1]; Non-African American subjects only, rs3135506 (APOA5)): −0.23 ± 0.08 | Effect on log transformed dose-normalized first trough (Estimate ± SE) ([1]; Non-African American subjects only, rs3734354 (SIM1)): 0.20 ± 0.06 | Effect on log transformed dose-normalized first trough (Estimate ± SE) ([1]; all subjects model, Age in years, mean-centered at 50.2 years): 0.008 ± 0.002 | Effect on log transformed dose-normalized first trough (Estimate ± SE) ([1]; all subjects model, Diabetes): 0.23 ± 0.05 | Effect on log transformed dose-normalized first trough (Estimate ± SE) ([1]; all subjects model, rs3448 (GPX1)): 0.07 ± 0.04 | Effect on log transformed dose-normalized first trough (Estimate ± SE) ([1]; all subjects model, rs4926 (SERPING1)): −0.09 ± 0.04 | Effect on log transformed dose-normalized first trough (Estimate ± SE) ([1]; all subjects model, rs13321 (TNC)): 0.06 ± 0.04 | Effect on log transformed dose-normalized first trough (Estimate ± SE) ([1]; all subjects model, rs17567 (EPS15)): 0.10 ± 0.04 | Effect on log transformed dose-normalized first trough (Estimate ± SE) ([1]; all subjects model, rs776746 (CYP3A5)): −0.33 ± 0.05 | Effect on log transformed dose-normalized first trough (Estimate ± SE) ([1]; all subjects model, rs2072374 (CNAP1)): −0.08 ± 0.04 | Effect on log transformed dose-normalized first trough (Estimate ± SE) ([1]; all subjects model, rs2239393 (COMT)): −0.28 ± 0.08 | Effect on log transformed dose-normalized first trough (Estimate ± SE) ([1]; all subjects model, rs2608555 (GAN)): 0.15 ± 0.04 | Effect on log transformed dose-normalized first trough (Estimate ± SE) ([1]; all subjects model, rs2687117 (CYP3A4)): 0.26 ± 0.08 | Effect on log transformed dose-normalized first trough (Estimate ± SE) ([1]; all subjects model, rs3135506 (APOA5)): −0.23 ± 0.07 | Effect on log transformed dose-normalized first trough (Estimate ± SE) ([1]; all subjects model, rs3734354 (SIM1)): 0.19 ± 0.06 | Effect on log transformed dose-normalized first trough (Estimate ± SE) ([1]; all subjects model, rs4646312 (COMT)): 0.22 ± 0.08 | Median trough ([2]; AAs, remained despite 60% higher doses (Figure 1)): < 8 ng/mL | Trough concentration, median (interquartile range) [2, 6]: 6.2 (4.4–8.4) ^d ng/mL | Trough dose-normalized, median (interquartile range) [2, 6]: 68.3 (46.1–103.6) ^d ng/ml per mg/kg/day | Subjects with first trough <8 ng/mL ([2]; African Americans): 96.6% | First trough concentration (week one posttransplant), median (interquartile range) ([2]; African Americans, daily dose 4.0 (4.0–5.0) mg/day): 2.1 (1.2–3.5) ng/mL | Dose-normalized trough, median (interquartile range) ([2]; CYP3A5*1/*1 genotype): 54.3(37.9–80.3) ng/mL per mg/kg | Trough concentration, median (interquartile range) ([2]; CYP3A5 *1/*1 genotype (rs776746)): 5.8(4.1–7.9) ng/mL | Dose-normalized trough, median (interquartile range) ([2]; CYP3A5 *1/*3 genotype): 77.8(53.1–114.6) ng/mL per mg/kg | Trough concentration, median (interquartile range) ([2]; CYP3A5 *1/*3 genotype (rs776746)): 7.1(5.1–9.3) ng/mL | Dose-normalized trough, median (interquartile range) ([2]; CYP3A5 *3/*3 genotype): 141.1(91.7–214.5) ng/mL per mg/kg | Trough concentration, median (interquartile range) ([2]; CYP3A5 *3/*3 genotype (rs776746)): 8.4(6.5–10.5) ng/mL | Trough dose-normalized, median (interquartile range) ([2]; all subjects (n=695), over the first 6 months): 116.5 (70.7–186.3) ng/ml per mg/kg/day | Trough concentration, median (interquartile range) ([2]; all subjects (n=695), over the first 6 months, whole blood, oral dosing): 7.9 (5.9–10.1) ng/mL | Trough concentration, median (interquartile range) ([2]; center 1, 6 month study period): 9.5 (8.0–11.4) ng/mL | Trough concentration, median (interquartile range) ([2]; center 2, 6 month study period): 10.5 (7.4–13.0) ng/mL | Trough concentration, median (interquartile range) ([2]; center 3, 6 month study period): 7.9 (6.1–10.1) ng/mL | Trough concentration, median (interquartile range) ([2]; center 4, 6 month study period): 9.7 (7.5–12.2) ng/mL | Trough concentration, median (interquartile range) ([2]; center 5, 6 month study period): 8.9 (7.1–10.6) ng/mL | Trough concentration, median (interquartile range) ([2]; center 6, 6 month study period): 9.1 (7.0–11.3) ng/mL | Trough concentration, median (interquartile range) ([2]; center 7, 6 month study period): 6.6 (4.7–8.7) ng/mL | First trough concentration ([2]; measured within 4 days after transplantation, in most subjects): < 5 ng/mL | Troughs achieved ([2]; non-AA group, quickly achieved (Figure 1)): > 8 ng/mL | Subjects with first trough <8 ng/mL ([2]; non-African Americans): 73.9% | Trough concentration, median (interquartile range) [2, 7]: 8.3 (6.4–10.4) ng/mL | Trough dose-normalized, median (interquartile range) [2, 7]: 131.4 (83.0–201.8) ng/ml per mg/kg/day | Median trough lower in AA than in non-AA recipients ([2]; over the 6 month study period, AAs on 60% higher median daily dose): 2.1 ng/mL | Reduction in log transformed dose-normalized trough ([5]; AA race relative to non-AAs): 0.04 | Increase in dose-normalized trough ([5]; CYP3A4 (rs7801671, rs12114000, rs2687117), CYP3A7 (rs2687080, rs776740), CYP3A5 (rs10264272) variants, adjusted for rs776746): 20–32% | Increase in log transformed dose-normalized troughs ([5]; calcium channel blocker (CCB) use): 0.03 | Increase in log transformed dose-normalized troughs ([5]; diabetes): 0.12 | Increase in log transformed dose-normalized troughs ([5]; male gender): 0.17 | Reduction in log transformed dose-normalized troughs ([5]; one A allele (CYP3A5*1, rs776746)): 36% | Effect on log transformed dose-normalized troughs (estimate ± SE) ([5]; one A allele (CYP3A5*1, rs776746), adjusted for clinical factors): −0.44±0.03 | Increase in log transformed dose-normalized troughs ([5]; one allele of CYP3A4 (rs7801671, rs12114000, rs2687117), CYP3A7 (rs2687080, rs776740), CYP3A5 (rs10264272) variants, adjusted for rs776746): 0.18–0.28 | Reduction in log transformed dose-normalized troughs ([5]; two A alleles (CYP3A5*1, rs776746)): 59%
SMILES: C=CC[C@@H]1/C=C(\C)C[C@H](C)C[C@H](OC)[C@H]2O[C@@](O)(C(=O)C(=O)N3CCCC[C@H]3C(=O)O[C@H](/C(C)=C/[C@@H]3CC[C@@H](O)[C@H](OC)C3)[C@H](C)[C@@H](O)CC1=O)[C@H](C)C[C@@H]2OC [tacrolimus, Tacrolimus]
Fraction metabolized through CYP3A5 (CYP3A5; hepatic enzymes from CYP3A5*1 allele carriers): 60% | Intrinsic tacrolimus clearance of CYP3A5 enzyme relative to CYP3A4 (CYP3A5; in vitro): twice | First trough concentration (week one posttransplant), median (interquartile range) ([2]; non-African Americans, daily dose 4.0 [4.0–6.0] mg/day): 5.0 [3.1–8.2] ng/mL and 5.0 (3.1–8.2) ng/mL | Subjects achieving the trough target ([3]; control group): 29.1% | Subjects achieving the trough target ([3]; genotype adapted dosing): 43.2% | Intersubject pharmacokinetic variability in area under the curve, higher [4]: 41.1%
